In ChEMBL document CHEMBL1671838, “Discovery of MK-1220: A Macrocyclic Inhibitor of Hepatitis C Virus NS3/4A Protease with Improved Preclinical Plasma Exposure” (ACS Med Chem Lett, 2011):

What was measured:
Hepatitis C virus [1] = assay: Antiviral activity against HCV1b con1 infected in human HuH7 cells assessed as inhibition of viral replication after 24 hrs in presence of 10% fetal bovine serum; format: functional, organism-based, Hepacivirus hominis; conditions: Con1, Huh-7, 24 h
How it was run: (§1)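 Cell-based HCV replicon assay giving IC50. Genotype 1b replicon run with 10% fetal bovine serum or with 50% normal human serum. Genotype 2a replicon run with 10% FBS.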

[2] = Drug level in Sprague-Dawley rat liver at 5 mg/kg, po after 4 hrs; format: ADME, organism-based; set-up: dose 5 mg/kg, route oral; conditions: read-out: Drug uptake
How it was run: (§2)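 Rat PK screen: 5 mg/kg given orally in PEG400, n = 2; plasma AUC calculated from a 4 h experiment, and liver concentration measured at 4 h after dosing.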

Hepatitis C virus [3] = assay: Antiviral activity against HCV1b con1 infected in human HuH7 cells assessed as inhibition of viral replication after 24 hrs in presence of 50% normal human serum; format: functional, organism-based, Hepacivirus hominis; conditions: Con1, Huh-7, 24 h; how it was run: as §1
[4] = Inhibition of HCV NS3/4A protease expressed Escherichia coli after 1 hr by time-resolved fluorescence assay; set-up: species or system Hepacivirus hominis
How it was run: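 Binding assay against genotype 1b HCV NS3/4A protease, read by time-resolved fluorescence; potency expressed as Ki.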

[5] = AUC in Sprague-Dawley rat plasma at 5 mg/kg, po after 4 hrs; format: ADME, organism-based; set-up: time < 4 hr, dose 5 mg/kg, route oral; how it was run: as §2
Hepatitis C virus [6] = assay: Antiviral activity against HCV2a infected in human HuH7 cells assessed as inhibition of viral replication after 24 hrs in presence of 10% fetal bovine serum; format: functional, organism-based, Hepacivirus hominis; conditions: genotype 2a, Huh-7, 24 h; how it was run: as §1

SMILES	IC50 (Hepatitis C virus [1]) [nM]	concentration at 4 h [2] [µM]	AUC at 4 h [5] [µM·h]	IC50 (Hepatitis C virus [6]) [nM]	IC50 (Hepatitis C virus [3]) [nM]	Ki [4] [nM]
C=C[C@@H]1C[C@]1(NC(=O)[C@@H]1C[C@@H]2CN1C(=O)[C@H](C1CCCCC1)NC(=O)OCCCCCc1ccc3ccnc(c3c1)O2)C(=O)NS(=O)(=O)C1CC1	4.5	29.8	3.1	–	181	0.15
C=C[C@@H]1C[C@]1(NC(=O)[C@@H]1C[C@@H]2CN1C(=O)[C@H](C1CCCC1)NC(=O)OCCCCCc1cc3c(nccc3cc1OC)O2)C(=O)NS(=O)(=O)C1CC1	2	8	18.1	–	80	0.03
C=C[C@@H]1C[C@]1(NC(=O)[C@@H]1C[C@@H]2CN1C(=O)[C@H](C(C)(C)C)NC(=O)OCCCCCc1cc(SC)c3ccnc(c3c1)O2)C(=O)NS(=O)(=O)C1CC1	2	12.6	1.8	–	34	0.03
C=C[C@@H]1C[C@]1(NC(=O)[C@@H]1C[C@@H]2CN1C(=O)[C@H](C(C)(C)C)NC(=O)OCCCCCc1cc(CC)c3ccnc(c3c1)O2)C(=O)NS(=O)(=O)C1CC1	2.5	12.5	2.1	–	90	0.14
C=C[C@@H]1C[C@]1(NC(=O)[C@@H]1C[C@@H]2CN1C(=O)[C@H](C1CCCC1)NC(=O)OCC(C)(C)CCCc1ccc3ccnc(c3c1)O2)C(=O)NS(=O)(=O)C1CC1	2	16	0.18	11	10	0.02
C=C[C@@H]1C[C@]1(NC(=O)[C@@H]1C[C@@H]2CN1C(=O)[C@H](C(C)(C)C)NC(=O)OCCCCCc1cc(C(F)(F)F)c3ccnc(c3c1)O2)C(=O)NS(=O)(=O)C1CC1	21	–	–	–	410	0.25
C=C[C@@H]1C[C@]1(NC(=O)[C@@H]1C[C@@H]2CN1C(=O)[C@H](c1c[nH]c3ccccc13)NC(=O)OCCC/C=C/c1ccc3ccnc(c3c1)O2)C(=O)NS(=O)(=O)C1CC1	20	0.4	0.07	–	–	2
C=C[C@@H]1C[C@]1(NC(=O)[C@@H]1C[C@@H]2CN1C(=O)[C@H](C(C)(C)C)NC(=O)OCCCCCc1cc(Br)c3ccnc(c3c1)O2)C(=O)NS(=O)(=O)C1CC1	2	5.8	0.28	–	170	0.04
C=C[C@@H]1C[C@]1(NC(=O)[C@@H]1C[C@@H]2CN1C(=O)[C@H](c1ccccc1)NC(=O)OCCCCCc1ccc3ccnc(c3c1)O2)C(=O)NS(=O)(=O)C1CC1	–	–	–	–	–	1
C=C[C@@H]1C[C@]1(NC(=O)[C@@H]1C[C@@H]2CN1C(=O)[C@H](C(C)(C)C)NC(=O)OCCCCCc1ccc3ccnc(c3c1)O2)C(=O)NS(=O)(=O)C1CC1	8.7	–	0.27	–	46	0.18
C=C[C@@H]1C[C@]1(NC(=O)[C@@H]1C[C@@H]2CN1C(=O)[C@H](C1CCOCC1)NC(=O)OCCC/C=C/c1ccc3ccnc(c3c1)O2)C(=O)NS(=O)(=O)C1CC1	9	< 0.2	0.5	–	20	0.07
C=C[C@@H]1C[C@]1(NC(=O)[C@@H]1C[C@@H]2CN1C(=O)[C@H](Cc1ccccc1)NC(=O)OCCC/C=C/c1ccc3ccnc(c3c1)O2)C(=O)NS(=O)(=O)C1CC1	3	10	0.43	–	–	0.65
C=C[C@@H]1C[C@]1(NC(=O)[C@@H]1C[C@@H]2CN1C(=O)[C@H](C1CCCC1)NC(=O)OCCC/C=C/c1ccc3ccnc(c3c1)O2)C(=O)NS(=O)(=O)C1CC1	2	9.2	4.2	–	40	0.1
C=C[C@@H]1C[C@]1(NC(=O)[C@@H]1C[C@@H]2CN1C(=O)[C@H](C1CCCCC1)NC(=O)OCCCCCc1cc(OC)c3ccnc(c3c1)O2)C(=O)NS(=O)(=O)C1CC1	3	13.2	2.5	6	60	0.05
C=C[C@@H]1C[C@]1(NC(=O)[C@@H]1C[C@@H]2CN1C(=O)[C@H](C(C)(C)C)NC(=O)OCCCCCc1cc(I)c3ccnc(c3c1)O2)C(=O)NS(=O)(=O)C1CC1	2.3	24.5	1.4	–	56	0.03
C=C[C@@H]1C[C@]1(NC(=O)[C@@H]1C[C@@H]2CN1C(=O)[C@H](C1CCCCC1)NC(=O)OCCC/C=C/c1ccc3ccnc(c3c1)O2)C(=O)NS(=O)(=O)C1CC1	2.5	46.9	0.67	–	78	0.063

The remaining compounds from weak to strong by IC50 (Hepatitis C virus [1]), led by results:

IC50 (Hepatitis C virus [1]) [nM]	concentration at 4 h [2] [µM]	AUC at 4 h [5] [µM·h]	IC50 (Hepatitis C virus [6]) [nM]	SMILES	IC50 (Hepatitis C virus [3]) [nM]	Ki [4] [nM]
280	–	–	–	C=C[C@@H]1C[C@]1(NC(=O)[C@@H]1C[C@@H]2CN1C(=O)[C@H](C(C)(C)C)NC(=O)OCCCCCc1cc(S(C)(=O)=O)c3ccnc(c3c1)O2)C(=O)NS(=O)(=O)C1CC1	> 1000	0.11
50	8.8	1.6	–	C=C[C@@H]1C[C@]1(NC(=O)[C@@H]1C[C@@H]2CN1C(=O)[C@H](C(C)(C)C)NC(=O)OCCCCCc1cc(OC(F)(F)F)c3ccnc(c3c1)O2)C(=O)NS(=O)(=O)C1CC1	4400	0.75
15	0.09	0.8	–	C=C[C@@H]1C[C@]1(NC(=O)[C@@H]1C[C@@H]2CN1C(=O)[C@H](C1CCOCC1)NC(=O)OCCCCCc1ccc3ccnc(c3c1)O2)C(=O)NS(=O)(=O)C1CC1	34	0.07
7	–	–	–	C=C[C@@H]1C[C@]1(NC(=O)[C@@H]1C[C@@H]2CN1C(=O)[C@H](C1CCC1)NC(=O)OCCCCCc1ccc3ccnc(c3c1)O2)C(=O)NS(=O)(=O)C1CC1	130	0.18
6	15.2	6.9	–	C=C[C@@H]1C[C@]1(NC(=O)[C@@H]1C[C@@H]2CN1C(=O)[C@H](C(C)(C)C)NC(=O)OCCCCCc1cc(OCC)c3ccnc(c3c1)O2)C(=O)NS(=O)(=O)C1CC1	500	0.37
5	4.5	0.15	–	C=C[C@@H]1C[C@]1(NC(=O)[C@@H]1C[C@@H]2CN1C(=O)[C@H](C1Cc3ccccc3C1)NC(=O)OCCC/C=C/c1ccc3ccnc(c3c1)O2)C(=O)NS(=O)(=O)C1CC1	20	0.07
4.5	18.6	0.36	–	C=C[C@@H]1C[C@]1(NC(=O)[C@@H]1C[C@@H]2CN1C(=O)[C@H](C(C)(C)C)NC(=O)OCCC/C=C/c1ccc3ccnc(c3c1)O2)C(=O)NS(=O)(=O)C1CC1	14	0.04
3	3	9.6	–	C=C[C@@H]1C[C@]1(NC(=O)[C@@H]1C[C@@H]2CN1C(=O)[C@H](C(C)(C)C)NC(=O)OCCCCCc1cc3c(nccc3cc1OC)O2)C(=O)NS(=O)(=O)C1CC1	113	0.04
2.7	33.2	17.7	–	C=C[C@@H]1C[C@]1(NC(=O)[C@@H]1C[C@@H]2CN1C(=O)[C@H](C(C)(C)C)NC(=O)OCCCCCc1cc(OC)c3ccnc(c3c1)O2)C(=O)NS(=O)(=O)C1CC1	35	0.04
